M5 PAM: human M5 muscarinic receptor positive allosteric modulators, primary screen, CHO-K1 cells, Fluo-8 calcium fluorescence; CHO-K1 hM5, ACh EC20 PAM; 0% = ACh EC20, 100% = ACh EC100; Muscarinic acetylcholine receptor M5 (Homo sapiens), P08912; activation, % at 3 µM; 360,000 tested, 0.3% active;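 active = activation above the run cutoff, the mean activation of all test compounds plus 3 SD, cut at about 18% in these data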
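system = human M5 receptor in CHO-K1 cells | compound = one concentration, 3 µM final (nominal) | schedule = Post-acetylcholine fluorescence recording 140 s | signal = Fluo-8 calcium dye fluorescence, kinetic read | benchmarks = low control EC20 acetylcholine (0%), high control EC100 acetylcholine (100%) | repeats = singlicate, one well per test compound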
CHRM4 antagonist: human M4 muscarinic receptor antagonists, primary screen, CHO cells, Fluo-8 calcium fluorescence; Muscarinic acetylcholine receptor M4 (Homo sapiens), P08173; CHO-hM4 cells, ACh EC80; inhibition, % at 3 µM; 360,000 tested, 0.73% active; AID 624125, 2012;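 active = inhibition above its plate's cutoff, the mean inhibition of sample wells plus 3 SD, cut at about 27% in these data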
Target sequence (P08173 whole entry, looked up): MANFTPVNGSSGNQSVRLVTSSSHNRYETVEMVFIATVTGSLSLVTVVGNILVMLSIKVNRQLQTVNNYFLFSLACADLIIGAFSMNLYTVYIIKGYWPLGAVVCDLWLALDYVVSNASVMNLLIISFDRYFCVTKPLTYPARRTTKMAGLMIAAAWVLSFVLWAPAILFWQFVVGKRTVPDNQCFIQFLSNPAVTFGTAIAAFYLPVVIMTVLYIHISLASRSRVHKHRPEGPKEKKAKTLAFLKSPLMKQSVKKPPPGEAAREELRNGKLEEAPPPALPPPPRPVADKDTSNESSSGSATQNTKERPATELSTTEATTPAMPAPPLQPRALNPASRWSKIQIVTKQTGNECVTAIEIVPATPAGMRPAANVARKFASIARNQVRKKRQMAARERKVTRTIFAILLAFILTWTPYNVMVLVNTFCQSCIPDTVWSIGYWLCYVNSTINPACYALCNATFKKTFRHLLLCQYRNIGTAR
M4 ag: human M4 muscarinic receptor agonists, primary screen, CHO-K1 cells, Fluo-8 calcium fluorescence; Muscarinic acetylcholine receptor M4 (Homo sapiens), P08173; CHO-K1 hM4/Gqi5; vehicle 0%, full acetylcholine response 100%; activation, % at 3 µM; 360,000 tested, 0.14% active;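 active = activation above the run mean over all test wells plus 3 SD, cut at about 32% in these data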;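 note: peak over basal fluorescence ratio per well then scaled between controls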
CHRM5 agonist: human M5 muscarinic receptor agonists, primary screen, CHO-K1 cells, Fluo-8 calcium fluorescence | CHO-K1 hM5 cells; 0% DMSO wells, 100% maximal acetylcholine response | AID 624037, 2012 | activation, % at 3 µM | 360,000 tested, 0.19% active;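 active = activation above the run's mean over test compounds plus 3 SD, cut at about 23% in these data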;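 note: signal is peak over basal fluorescence ratio across the kinetic read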
M5 antag: human M5 muscarinic receptor antagonists, primary screen, CHO cells, Fluo-8 calcium fluorescence; CHO-hM5 cells, ACh EC80; Muscarinic acetylcholine receptor M5 (Homo sapiens), P08912; inhibition, % at 3 µM; 360,000 tested, 0.59% active; AID 624040, 2012;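 active = inhibition above a per-plate cutoff, the mean of that plate's test compounds plus 3 SD, cut at about 27% in these data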
M4 PAM: human M4 muscarinic receptor positive allosteric modulators, primary screen, CHO-K1 cells, Fluo-8 calcium fluorescence; CHO-K1 hM4/Gqi5, ACh EC20; 0% = ACh EC20, 100% = maximal ACh; 360,000 tested, 0.4% active; activation, % at 3 µM; Muscarinic acetylcholine receptor M4 (Homo sapiens), P08173;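 active = activation above its plate's cutoff, the mean activation of sample wells plus 3 SD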
A number is an active result. Only some compounds are listed: those with a hit (about 1.9% of all), similar ones and a draw of the others.

`CC(=O)c1ccc(-c2ccccc2)cc1` gave M5 PAM inactive, CHRM4 antagonist inactive, M4 ag inactive, CHRM5 agonist inactive, M5 antag inactive and M4 PAM inactive.
For C#CCN1CCN(c2ccc(F)cc2)CC1 the results were M5 PAM inactive, CHRM4 antagonist inactive, M4 ag inactive, CHRM5 agonist inactive, M5 antag inactive and M4 PAM inactive.
`CC(C)C[C@@H]1COc2cccc(N3CCN(C)CC3)c2S(=O)(=O)N1` gave M5 PAM inactive, CHRM4 antagonist 70.8, M4 ag inactive, CHRM5 agonist inactive, M5 antag 98.6 and M4 PAM inactive.
For COC(=O)C1=C(c2ccccc2)C[C@@H]2CC[C@H]1N2C(=O)NCc1ccc(F)cc1 the results were M5 PAM inactive, CHRM4 antagonist 46.8, M4 ag inactive, CHRM5 agonist inactive, M5 antag inactive and M4 PAM inactive.
CCOP(=O)(OCC)/C(C#N)=C/c1ccoc1 was read as M5 PAM inactive, CHRM4 antagonist inactive, M4 ag inactive, CHRM5 agonist inactive, M5 antag inactive and M4 PAM inactive.
CCC(=O)[C@@H](C)[C@@H](O)[C@H](C)C[C@@H](C)C1OC(=O)C[C@@]2(O)CC=C(C)C(O2)C(C)=CCCC[C@H](O[C@H]2C[C@@H](OC(N)=O)[C@H](O)[C@@H](C)O2)C=C[C@H](C)C[C@H]1C (some centres not stated) was read as M5 PAM inactive, CHRM4 antagonist inactive, M4 ag inactive, CHRM5 agonist inactive, M5 antag inactive and M4 PAM inactive.
CC1CCCN(c2ccc(C(=O)N3CCC4(CC3)OCCO4)cc2[N+](=O)[O-])C1 (configuration not stated) was read as M5 PAM inactive, CHRM4 antagonist inactive, M4 ag inactive, CHRM5 agonist inactive, M5 antag inactive and M4 PAM inactive.
O=c1[nH]c2ccccc2n1C1CCN(Cc2ccc(-c3[nH]c4cc5ncnc5cc4nc3-c3ccccc3)cc2)CC1 was read as M5 PAM inactive, CHRM4 antagonist inactive, M4 ag inactive, CHRM5 agonist 67.3, M5 antag inactive and M4 PAM inactive.
Cc1nc(SCc2c(Cl)cccc2Cl)nc(OC(=O)N(C)C)c1C was read as M5 PAM inactive, CHRM4 antagonist inactive, M4 ag inactive, CHRM5 agonist inactive, M5 antag inactive and M4 PAM 34.0.
Screening CN(C)C(CNC(=O)Cc1c(Cl)cccc1Cl)c1ccccc1 (configuration not stated) returned M5 PAM inactive, CHRM4 antagonist inactive, M4 ag inactive, CHRM5 agonist inactive, M5 antag 40.9 and M4 PAM inactive.
`CC(C)(C)C(=O)OC[N+](C)(C)CCOC(=O)C(O)(c1ccccc1)C1CCCC1` (configuration not stated) gave M5 PAM inactive, CHRM4 antagonist 98.8, M4 ag inactive, CHRM5 agonist inactive, M5 antag 98.7 and M4 PAM inactive.
For COc1ccc(C(=O)C2CCCN(CC3CCCCC3)C2)cc1OC (configuration not stated) the results were M5 PAM inactive, CHRM4 antagonist 33.7, M4 ag inactive, CHRM5 agonist inactive, M5 antag inactive and M4 PAM inactive.
Screening CN1CCN(CCC(C#N)(c2ccccc2)c2ccccc2)CC1 returned M5 PAM inactive, CHRM4 antagonist 39.8, M4 ag inactive, CHRM5 agonist inactive, M5 antag 50.1 and M4 PAM inactive.
`O=[N+]([O-])c1cccc(NP(=O)(Oc2ccccc2)Oc2ccccc2)c1` gave M5 PAM inactive, CHRM4 antagonist inactive, M4 ag inactive, CHRM5 agonist inactive, M5 antag inactive and M4 PAM inactive.

From PubChem BioAssay
